Results on 23 sequences are retold here after the EternaBench riboswitch data.

The subject of data set [1] is MS2 coat protein. As to the kind of experiment: apparent Kd, MS2 coat protein; higher = weaker binding; RNA-MaP array. In short, it runs like this: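 In Tris-HCl pH 7.5 buffer with KCl, MgCl2, BSA, DTT, tRNA and Tween20, with or without input ligand, fluorescently labeled MS2 coat protein at 1.5 nM to 3 μM was incubated at room temperature with designed RNAs. The RNAs had been transcribed on an Illumina sequencing chip from sequenced DNA templates, and incubation ran 0.8–1.5 h at the lowest to 10–20 min at the highest concentrations. Apparent Kd is the median of binding-curve fits for individual clusters. Designs measured on fewer than 10 clusters were excluded.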

Data set [2] has as its system MS2 coat protein. Description: apparent Kd, MS2 coat protein; higher = weaker binding; RNA-MaP array; FMN 200 µM where present. In short, it runs like this: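 On Illumina sequencing-chip clusters, designs were transcribed by stalled E. coli RNA polymerase and titrated with SNAP-549-labelled MS2 coat protein (0.7 or 1.5 nM, doubling to 3 µM), without and then with constant ligand, in 100 mM Tris-HCl pH 7.5, 80 mM KCl, 4 mM MgCl2, BSA, DTT, yeast tRNA and Tween-20. Apparent Kd is the median of filtered per-cluster curve fits to green signal normalised to red-channel RNA signal and control-cluster median Fmax.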

[3] abbreviates: designed as: ON switch for tryptophan, no ligand.
Setting [4] is: ligand present: tryptophan, designed as: ON switch for tryptophan.
The mark [5] stands for this setting: designed as: OFF switch for flavin mononucleotide, no ligand.
The mark [6] stands for this setting: ligand present: flavin mononucleotide, designed as: OFF switch for flavin mononucleotide.
Setting [7] is: designed as: ON switch for flavin mononucleotide, no ligand.
Setting [8] is: ligand present: flavin mononucleotide, designed as: ON switch for flavin mononucleotide.

The apparent Kd is a dissociation constant that holds for the conditions of the assay.

With “GGGCACAUGAGGAUCACCCAUGUCCAACGGCGAGGACCGGUACGGCCGCCACUCGGUAUAAGCUUCGAAAAGGAGGAUCCUGCAG”, the “apparent Kd” value with MS2 coat protein [1] (setting [3]) came out at 38.4 nM; in the data set on MS2 coat protein [1] (setting [4]), 30.9 nM.

Consider “CUAAUGGUUGCAGGAUAUCGAAAACCGCACAUGAGGAUCACCCAUGUCGCUAAGCGUGACAUAGUCGAGAAGGGCAUGACAACU”, for which the “apparent Kd” value was 37.3 nM in the data set on MS2 coat protein [1] (setting [5]) and 14.8 nM in the data set with MS2 coat protein [1] (setting [6]).

As for “AAGCCACAUGAGGAUCACCCAUGUAAGGGUACCUGAGGAUAUCCGGCGGGACAGAAAGGAGGAGAAGGCAGAUCCA”, the “apparent Kd” value in the data set with MS2 coat protein [1] (setting [7]) was 50.2 nM; with MS2 coat protein [1] (setting [8]) it was 33 nM.

Consider “CUCGGCGCCCAAGGAUAUAGUGGAGGUAAGAAACUAGAAGGUGGUGUGCUAACAUGUUGUCCUUUACAUGAGGAUCACCCAUGU”, for which the “apparent Kd” value was 38.6 nM in the data set with MS2 coat protein [1] (setting [5]) and 32.9 nM with MS2 coat protein [1] (setting [6]).

Turning to “ACCGAUCGAGGAUAUACAGAACAAAAGAACAUGACGAAGAAACAUGAGGAUCACCCAUGUAGAAGGCGAAAAGA”, the results for the “apparent Kd” value in the data set on MS2 coat protein [1] (setting [5]) and with MS2 coat protein [1] (setting [6]) were 8.58 nM and 9.05 nM, respectively.

Turning to “UCUAACCUAGGAUAUACAUGCCUUGCGUAGCACAUCCGUUUACAUGAGGAUCACCCAUGUAGAAGGAGGGACGG”, the results for the “apparent Kd” value with MS2 coat protein [1] (setting [5]) and in the data set on MS2 coat protein [1] (setting [6]) were 6.55 nM and 8.51 nM, respectively.

On to “CGCGGACCACCUGAUACCAGCGCAGUCAUGCAUGAACCCAACAUGAGGAUCACCCAUGUACGCCCUUGGCAGCAGGGAAAAGUCG”, for which the “apparent Kd” value with MS2 coat protein [1] (designed as: OFF switch for theophylline, no ligand) was 161 nM; with MS2 coat protein [1] (ligand present: theophylline, designed as: OFF switch for theophylline), 267 nM.

Consider “CUUGUGGCACAGGAUAUUCCGACGUAAUCAAAUGAAGAAGGGUGCACAUGAGGAUCACCCAUGUGUGAACACAA”, for which the “apparent Kd” value with MS2 coat protein [1] (setting [5]) was 12.3 nM; in the data set on MS2 coat protein [1] (setting [6]) it was 26.8 nM.

As to “UGUCACUGUUUGGUUCAAUGAAGAAGAAUUCGAGGACCGGUACGGCCGCCACUCGCUAUGCAACAUGAGGAUCACCCAUGUAAAA”, the “apparent Kd” value came to 15.8 nM with MS2 coat protein [1] (designed as: OFF switch for tryptophan, no ligand) and 15.3 nM in the data set on MS2 coat protein [1] (ligand present: tryptophan, designed as: OFF switch for tryptophan).

In the case of “AGUGAGGUUCUAGGAUAUCUCCCUCGAGUGCAGCUACAUGAGGAUCACCCAUGUCAUGGGUGUCGAGAGAAGGAGAAGGGCUUA”, the results for the “apparent Kd” value in the data set with MS2 coat protein [1] (setting [5]) and in the data set with MS2 coat protein [1] (setting [6]) were 74.5 nM and 104 nM, respectively.

Regarding “GAUAGAUAUGUAAGGAUAUGUGACGCGCUUGAGAAACAGAAGGAACAUGAGGAUCACCCAUGUAGAUGUUGUGA”, the “apparent Kd” value came to 11.2 nM in the data set with MS2 coat protein [1] (setting [5]) and 9.94 nM in the data set with MS2 coat protein [1] (setting [6]).

As for “CAUGACAUGAGGAUCACCCAUGUAUCCAGUCGAGGACCGGUACGGCCGCCACUCGGUGCCUUCAAAUUUACAGACAGGUGACAGG”, the “apparent Kd” value with MS2 coat protein [1] (setting [3]) was found to be 33.7 nM; with MS2 coat protein [1] (setting [4]) it was 22.8 nM.

As to “GUGACUAAAUGCAAGGAUAUCCGCGGCGGUACAUGAGGAUCACCCAUGUCAAGAGUCCACUGGCAGGAGAAGGUGCCCUGCGUCAU”, the “apparent Kd” value with MS2 coat protein [1] (setting [7]) was 7.57 nM; in the data set on MS2 coat protein [1] (setting [8]), 6.07 nM.

As to “UAAGAAGAUGAGAAGGGCCAAGUAUGAGCCGGGCGAUACAUGAGGAUCACCCAUGUUUCCUAACGGCAGGAUAUCACUUCCUAU”, the “apparent Kd” value was determined as 5.86 nM in the data set on MS2 coat protein [1] (setting [5]) and 18.8 nM in the data set on MS2 coat protein [1] (setting [6]).

“AUAAUAACAUGAGGAUCACCCAUGUCCUCUUGGCGGCGGCUUAGAAGGUCGACUACUUUUCUUUCGAAGGAUAUAACCUGUUCU”: the entries for the “apparent Kd” value in the data set on MS2 coat protein [1] (setting [5]) and with MS2 coat protein [1] (setting [6]) were 913 nM and 733 nM, respectively.

For “AGGACGUCAGGAUAUUCUAUGUGGCUCUAAUGGCCGACCAUGAAGAAGGGACAUGAGGAUCACCCAUGUGAGCU”, the figures for the “apparent Kd” value with MS2 coat protein [1] (setting [5]) and with MS2 coat protein [1] (setting [6]) were 25.7 nM and 50.1 nM, respectively.

With “UGUCGGAGCAGAGGAUAUUACAUGAGGAUCACCCAUGUAUGAACCAAUAGCUGGAAACAGCAAUGUAAGAAGGCUGCUCCGUCA”, the figures for the “apparent Kd” value in the data set on MS2 coat protein [2] (setting [5]) and in the data set on MS2 coat protein [2] (setting [6]) were 11.9 nM and 167 nM, respectively.

Consider “GUAGAGUCAGGAUAUACGAGAUCGAAAGAUCAGUAAUCCUCACAUGAGGAUCACCCAUGUAGAAGGGACUCUAC”, for which the “apparent Kd” value is 23.4 nM in the data set on MS2 coat protein [2] (setting [5]) and 344 nM in the data set with MS2 coat protein [2] (setting [6]).

Take “GUCCCUACAUGAGGAUCACCCAUGUGGGCGGUAAGGAGCCCACAGGAUAUGCGAAGUAGGACAUAGCAGAAGGGUGGUGUUCAG”: the “apparent Kd” value with MS2 coat protein [2] (setting [7]) was 146 nM; in the data set with MS2 coat protein [2] (setting [8]) it was 97.3 nM.

As to “GGAUCACGAGGAUAUCGAUUUUAGUACAUGAGGAUCACCCAUGUUGUCCAGGUCUCGAUUCGAGAAGGCGUGAUUC”, the “apparent Kd” value with MS2 coat protein [2] (setting [5]) worked out at 36.6 nM; in the data set on MS2 coat protein [2] (setting [6]) it was 59.2 nM.

Regarding “AAUAUAAGAGCUGGAAAUCUCAAAACAUGAGGAUCACCCAUGUAGGAUAUCAGCACGAUAAGUGCUGAGAAGGACAUCCAGCUC”, the “apparent Kd” value in the data set on MS2 coat protein [2] (setting [5]) turned out to be 16 nM; with MS2 coat protein [2] (setting [6]), 18.1 nM.

On to “ACAUGAGGAUCACCCAUGUUGACAUAGGAUAUACAACAAUAGUUACAAUCAUGUACUAUUUGAUAGUAGAAGGAUGGAACAUGA”, for which the “apparent Kd” value is 15.2 nM with MS2 coat protein [2] (setting [5]) and 25.8 nM in the data set on MS2 coat protein [2] (setting [6]).

Take “GGUCGGAGCAGAGGAUAUUACAUGAGGAUCACCCAUGUAUGAACCAAUAGCUGGAAACAGCAAUGUAAGAAGGCUGCUCCGACA”: the figures for the “apparent Kd” value in the data set with MS2 coat protein [2] (setting [5]) and in the data set on MS2 coat protein [2] (setting [6]) were 13.5 nM and 173 nM, respectively.
